Experimental findings from ChEMBL document CHEMBL1141577, “Thiophene containing triarylmethanes as antitubercular agents” (2008) are described below.

≈ marks a conversion by molar mass, not a printed value.

The experiment has as its system Mycobacterium tuberculosis. Briefly: Antitubercular activity against Mycobacterium tuberculosis H37Rv by agar dilution method. It counts as functional. The essentials: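 Twofold serial dilutions of compound incorporated into Middlebrook 7H11 agar with OADC supplement, in duplicate wells, at final 12.5, 6.25, 3.125 and 1.56 µg/mL. A known CFU of H37Rv culture was spread on the agar surface, and plates were incubated at 37 °C in 5% CO2. MIC was taken as the lowest concentration giving complete inhibition of colonies.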

With `COc1ccc(C(c2cccs2)c2ccccc2OCCN2CCCCC2)cc1` (configuration not stated), the MIC is above 12.5 µg/mL.

`COc1ccc(C(c2cccs2)c2ccccc2OCCN2CCCCCC2)cc1` (configuration not stated) came in with an MIC above 12.5 µg/mL.

In turn, `COc1ccc(C(c2cccs2)c2ccccc2OCCN2CCCC2)cc1` (configuration not stated) yielded an MIC above 12.5 µg/mL.

The compound `CSc1ccc(C(c2ccc(O)cc2)c2cccs2)cc1` (configuration not stated) showed an MIC above 12.5 µg/mL.

Compound `COc1cccc(C(c2ccc(O)cc2)c2cccs2)c1` (configuration not stated) came in with an MIC above 12.5 µg/mL.

`COc1ccc(C(c2ccc(OCC(O)CN3CCN(Cc4ccccc4)CC3)cc2)c2cccs2)cc1` (configuration not stated) gave an MIC above 12.5 µg/mL.

Take `COc1ccc(C(c2ccc(OCC(O)CN3CCN(c4ccccn4)CC3)cc2)c2cccs2)cc1` (configuration not stated): the MIC is above 12.5 µg/mL.

`COc1ccc(C(c2ccc(OCC(O)CNC3CCCCC3)cc2)c2cccs2)cc1` (configuration not stated) came in with an MIC of 12.5 µg/mL (≈ 27.7 µM).

The compound `COc1ccc(C(c2ccc(OCC(O)CN3CCCCC3)cc2)c2cccs2)cc1` (configuration not stated) displayed an MIC of 12.5 µg/mL (≈ 28.6 µM).

The compound `COc1ccc(C(c2ccc(OCC(O)CNCCc3ccc(OC)c(OC)c3)cc2)c2cccs2)cc1` (configuration not stated) yielded an MIC above 12.5 µg/mL.

As for `Clc1ccc(C(c2ccc(OCCN3CCOCC3)cc2)c2cccs2)cc1` (configuration not stated), the lowest concentration to inhibit growth (MIC) was 12.5 µg/mL (≈ 30.2 µM).

On to `CSc1ccc(C(c2ccc(OCCN3CCCCCC3)cc2)c2cccs2)cc1` (configuration not stated), for which the MIC was 3.12 µg/mL (≈ 7.13 µM).

`COc1ccc(C(c2ccc(OCCN3CCCCCC3)cc2)c2cccs2)cc1` (configuration not stated) came in with an MIC of 12.5 µg/mL (≈ 29.6 µM).

`CCN(CC)CCOc1ccc(C(c2cccc(OC)c2)c2cccs2)cc1` (configuration not stated) showed an MIC of 3.12 µg/mL (≈ 7.89 µM).

The compound `COc1cccc(C(c2ccc(OCCN(C)C)cc2)c2cccs2)c1` (configuration not stated) gave an MIC of 12.5 µg/mL (≈ 34 µM).

`COc1cccc(C(c2ccc(OCCN3CCCCCC3)cc2)c2cccs2)c1` (configuration not stated) showed an MIC of 3.12 µg/mL (≈ 7.4 µM).

Take `COc1ccc(C(c2ccc(OCCN(C)C)cc2)c2cccs2)cc1` (configuration not stated): the MIC was found to be 12.5 µg/mL (≈ 34 µM).

As for `CSc1ccc(C(c2ccc(OCCN3CCOCC3)cc2)c2cccs2)cc1` (configuration not stated), the MIC was above 12.5 µg/mL.

With `COc1ccc(C(c2ccc(OCC(O)CN3CCCC3)cc2)c2cccs2)cc1` (configuration not stated), the MIC was above 12.5 µg/mL.

On to `COc1ccc(C(c2ccc(OCC(O)CN3CCSCC3)cc2)c2cccs2)cc1` (configuration not stated), for which the MIC was above 12.5 µg/mL.

As for `Oc1ccc(C(c2ccc(Cl)cc2)c2cccs2)cc1` (configuration not stated), the MIC is above 12.5 µg/mL.

For `COc1ccc(C(c2cccs2)c2ccccc2OCCN(C)C)cc1` (configuration not stated), the MIC is above 12.5 µg/mL.

`COc1ccc(C(c2ccc(OCC(O)CN3CCN(C)CC3)cc2)c2cccs2)cc1` (configuration not stated) displayed an MIC above 12.5 µg/mL.

Compound `COc1ccc(C(c2ccc(OCC(O)CNCCCN3CCOCC3)cc2)c2cccs2)cc1` (configuration not stated) came in with an MIC above 12.5 µg/mL.

`COc1ccc(C(c2ccc(OCCN3CCOCC3)cc2)c2cccs2)cc1` (configuration not stated) returned an MIC above 12.5 µg/mL.

With `CCN(CC)CCOc1ccc(C(c2ccc(Cl)cc2)c2cccs2)cc1` (configuration not stated), the MIC came out at 3.12 µg/mL (≈ 7.8 µM).

Consider `CCN(CC)CCOc1ccc(C(c2ccc(SC)cc2)c2cccs2)cc1` (configuration not stated), for which the MIC amounted to 3.12 µg/mL (≈ 7.58 µM).

As for `CCN(CC)CCOc1ccccc1C(c1ccc(OC)cc1)c1cccs1` (configuration not stated), the MIC was above 12.5 µg/mL.

`COc1ccc(C(c2ccc(O)cc2)c2cccs2)cc1` (configuration not stated): the MIC turned out to be 3.12 µg/mL (≈ 10.5 µM).

Turning to `CSc1ccc(C(c2ccc(OCCN(C)C)cc2)c2cccs2)cc1` (configuration not stated), the MIC is above 12.5 µg/mL.

In the case of `CCN(CC)CCOc1ccc(C(c2ccc(OC)cc2)c2cccs2)cc1` (configuration not stated), the MIC was found to be 6.25 µg/mL (≈ 15.8 µM).

With `COc1cccc(C(c2ccc(OCCN3CCOCC3)cc2)c2cccs2)c1` (configuration not stated), it took 12.5 µg/mL (≈ 30.5 µM) to inhibit growth (MIC).

On to `COc1ccc(C(c2ccc(OCC(O)CNCCCn3ccnc3)cc2)c2cccs2)cc1` (configuration not stated), for which the MIC was above 12.5 µg/mL.

`CCN(CC)CCCNCC(O)COc1ccc(C(c2ccc(OC)cc2)c2cccs2)cc1` (configuration not stated) yielded an MIC above 12.5 µg/mL.

In turn, `CN(C)CCOc1ccc(C(c2ccc(Cl)cc2)c2cccs2)cc1` (configuration not stated) displayed an MIC of 6.25 µg/mL (≈ 16.8 µM).

`NNC(=O)c1ccncc1` [ISONIAZID] displayed an MIC of 0.05 µg/mL (≈ 0.365 µM).

In turn, `CO[C@H]1/C=C/O[C@@]2(C)Oc3c(C)c(O)c4c(O)c(c(/C=N/N5CCN(C)CC5)c(O)c4c3C2=O)NC(=O)/C(C)=C\C=C\[C@H](C)[C@H](O)[C@@H](C)[C@@H](O)[C@@H](C)[C@H](OC(C)=O)[C@@H]1C` [RIFAMPIN] came in with an MIC of 0.1 µg/mL (≈ 0.122 µM).
